This note sets out measurements from ChEMBL document CHEMBL4513216, “Probing the Open Global Health Chemical Diversity Library for Multistage-Active Starting Points for Next-Generation Antimalarials” (ACS Infect Dis, 2020).

A short description of this data set: Toxicity liver stage against HepG2, at 10uM. Format: cell-based. Also noted: test concentration 10 uM, cell line HepG2-A16-CD81EGFP. To be noted: human, HepG2-A16-CD81EGFP cells; read-out: INHIBITION
In a few lines:
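Uninfected HepG2-A16-CD81EGFP cells, 3 × 10^3 per well, 1536-well, plated on prespotted compound at 10 μM final, parasite-free screening media added to match infected plates; puromycin 10 μM positive, DMSO 0.5% negative; run in parallel with 48 h PbLuc assay at 37 °C, 5% CO2; viability by CellTiter-Glo luminescence, normalized to controls.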
On to `Nc1nc2c(c3c1C(=O)NC3=O)CCC2`, for which the cytotoxicity at 10 µM is -4.21%.

Regarding `Cn1c(C(=O)Nc2nc[nH]n2)cc2ccccc21`, the cytotoxicity at 10 µM was 1.24%.

Turning to `COCC(C)(O)CNC(=O)Nc1cccc(OC)c1OC` (stereo unspecified), the cytotoxicity at 10 µM was -2.75%.

`COc1cc(N2C[C@H]3CN(CC(=O)N(C)C)C(=O)[C@H]3C2)ncn1`: the cytotoxicity at 10 µM was 96.6%.

For the compound `CN(C)C[C@H]1C[C@@H]2CN(C(=O)c3ccco3)C[C@@H]2O1`, the cytotoxicity at 10 µM was -5.77%.

For `O=C(N1CCOCC1)N1C[C@@H]2OCCN(C(=O)c3ccco3)[C@@H]2C1`, the cytotoxicity at 10 µM was -135%.

For `O=S1(=O)N=C(SCc2ccc(Cl)cc2)Nc2ccc(F)cc21`, the cytotoxicity at 10 µM was 27.6%.

`CCCNC(=O)c1cc2c([nH]c1=O)CC(c1cccs1)CC2=O` (stereo unspecified): the cytotoxicity at 10 µM is 50.9%.

On to `CCc1nc(NCc2ccccn2)c2c(n1)c(C)nn2C`, for which the cytotoxicity at 10 µM came to 8.92%.

With `Cc1ccc(NC(=O)N2CCN(Cc3ccccn3)CC2)cc1Cl`, the cytotoxicity at 10 µM is -7.21%.

For the compound `COc1ccc([C@@H]2NC(=O)N[C@H]3OCCC[C@H]32)cc1`, the cytotoxicity at 10 µM was 1.49%.

Regarding `CC(=O)NCC(=O)NCC1(O)CCN(c2cnccn2)C1` (stereo unspecified), the cytotoxicity at 10 µM amounted to 7.89%.

Regarding `Cc1cc2c(=O)n3c(nc2s1)CCN(C(=O)c1cnn(C)c1C)CC3`, the cytotoxicity at 10 µM stood at 0.359%.

`CC(=O)NC(Cc1c[nH]c2cc(F)ccc12)C(=O)Nc1cnn(C)c1` (stereo unspecified): the cytotoxicity at 10 µM was 13.9%.

For `CC(=O)Nc1cccc(CN2CCN(C3=NCC(C)(C)S3)CC2)c1`, the cytotoxicity at 10 µM was 0.955%.

Regarding `NS(=O)(=O)c1cnn(CC(=O)Nc2c(Cl)cccc2Cl)c1`, the cytotoxicity at 10 µM is -7.2%.

In the case of `CC1COC2(CCN(C(=O)c3ncoc3C(C)C)CC2)O1` (stereo unspecified), the cytotoxicity at 10 µM turned out to be 1.15%.

On to `CN(C(=O)C1CC(=O)N(CCc2ccccc2)C1)c1nccs1` (stereo unspecified), for which the cytotoxicity at 10 µM is 9.89%.

On to `Cc1noc(C)c1S(=O)(=O)N(CC(N)=O)CC(C)C`, for which the cytotoxicity at 10 µM was -6.46%.

Consider `CCOCC(=O)NCC1(NC(C)c2ccccc2)CCOCC1` (stereo unspecified), for which the cytotoxicity at 10 µM was -8.01%.

With `COc1ccc2oc(C(C)NC(=O)NCC(C)(C)C(N)=O)c(C)c2c1` (stereo unspecified), the cytotoxicity at 10 µM was -9.51%.

For the compound `CCS(=O)(=O)N1CCCC(c2nc3ccccc3n2C(C)C)C1` (stereo unspecified), the cytotoxicity at 10 µM is -6.11%.

With `CSc1ccc(S(=O)(=O)NC2CNC(=O)C2)cc1` (stereo unspecified), the cytotoxicity at 10 µM is -2.46%.

Turning to `O=C(NCCSCc1cccs1)C1CCCN(C(=O)N2CCCC2)C1` (stereo unspecified), the cytotoxicity at 10 µM was -13.6%.

In the case of `CSc1ccc(NCC(=O)Nc2c(C)nn(C)c2C)cc1F`, the cytotoxicity at 10 µM worked out at 10.7%.

For `CCC(NCc1cc[nH]n1)c1nc(C(F)(F)F)cs1` (stereo unspecified), the cytotoxicity at 10 µM is 6.12%.

As to `CNC(=O)NC(=O)CCSc1ccccc1Cl`, the cytotoxicity at 10 µM is -5.13%.

For `O=C(Nc1cccc(OCC(F)F)n1)c1ccncc1F`, the cytotoxicity at 10 µM is -3.33%.

Turning to `Cc1cc(C)n(C2CN(CC(=O)NCc3ccccn3)C2)n1`, the cytotoxicity at 10 µM was -2.92%.

As to `COC(=O)C(NC(=O)COC1CCCCC1)c1ccccc1` (stereo unspecified), the cytotoxicity at 10 µM was -21.4%.

In the case of `O=S(=O)(Cc1c(F)cccc1F)NCCOc1cccnc1`, the cytotoxicity at 10 µM was -39.7%.

As for `COc1ccc(C(C)N2CCC(OC)CC2)cc1Cl` (stereo unspecified), the cytotoxicity at 10 µM is -53.2%.

With `CCN(Cc1noc(CC(C)C)n1)Cc1ccccc1C`, the cytotoxicity at 10 µM is -50.8%.

As to `CC(C)C1CN(C(=O)c2ccc(N3CCCC3)nc2)CCS1` (stereo unspecified), the cytotoxicity at 10 µM is -4.81%.

For `Cc1nc(COC[C@@]23CCC[C@@H]2CN(Cc2cnn(C)c2)C3)cs1`, the cytotoxicity at 10 µM is -101%.

In the case of `CCC1=NC2(CCC(C(=O)Nc3ccc(F)cc3)CC2)C(=O)N1C` (stereo unspecified), the cytotoxicity at 10 µM is 2.26%.

In the case of `COCC1CN(C(=O)c2cccn2C)Cc2nccn2C1` (stereo unspecified), the cytotoxicity at 10 µM came to 6.92%.

Take `Cc1cc(CN(C)C(=O)c2cc(COc3ccccc3)[nH]n2)n[nH]1`: the cytotoxicity at 10 µM worked out at 5.76%.

Regarding `CCOc1cccc(C2CC(=O)NCc3nc(N)sc32)c1` (stereo unspecified), the cytotoxicity at 10 µM was -9.23%.

On to `CC(C)CN1CC(c2nc(-c3cccc(F)c3)c[nH]2)CC1=O` (stereo unspecified), for which the cytotoxicity at 10 µM came to 4.52%.

`Cc1ccc(CN(C)C(=O)c2cc(Cn3ccnc3C(C)C)[nH]n2)o1`: the cytotoxicity at 10 µM came out at 0.073%.

In the case of `COc1cc(NCCCSc2nnc(C)s2)ncn1`, the cytotoxicity at 10 µM stood at 20.6%.

Turning to `Cc1ccc(NC2(C(=O)N3CCn4cncc4C3)CCCCC2)cc1C`, the cytotoxicity at 10 µM worked out at 8.47%.

`CCc1ccc2nc(NCCCN(CCO)CCO)cc(C)c2c1`: the cytotoxicity at 10 µM was -13.3%.

`CCN(C(C)=O)C1CCN(c2nccc(C3CCCC3)n2)C1` (stereo unspecified): the cytotoxicity at 10 µM was -5.35%.

Take `NC1(C(=O)NCC2CCCN(Cc3ccccc3F)C2)CCCC1` (stereo unspecified): the cytotoxicity at 10 µM was -43.2%.

On to `Cn1cccc1C(=O)N1CC[C@@]2(O)CCN(S(C)(=O)=O)C[C@H]2C1`, for which the cytotoxicity at 10 µM was -10.7%.

Regarding `CC(C)c1nc(CNC(=O)c2ccc(C(C)N3CCCCC3)o2)cs1` (stereo unspecified), the cytotoxicity at 10 µM was -9.93%.

As to `CN(C)c1nc(NCCc2ccnn2C)ncc1F`, the cytotoxicity at 10 µM is -9.83%.

Take `Cc1cc(C)c2c(NCCC3(O)CCCC3)ncnc2n1`: the cytotoxicity at 10 µM was -4.44%.

For `OCC1(O)CCN(Cc2ccc(C3CCCCO3)o2)CC1` (stereo unspecified), the cytotoxicity at 10 µM is -5.95%.

As to `CN1CCN(Cc2noc(CC3CCc4ccccc43)n2)CC1` (stereo unspecified), the cytotoxicity at 10 µM is -20.1%.

For `Cc1n[nH]c(C)c1CCc1ccc(S(C)(=O)=O)cc1`, the cytotoxicity at 10 µM worked out at 6.29%.

In the case of `CC(C)c1cc(N[C@@H](CO)C(N)=O)n2nccc2n1`, the cytotoxicity at 10 µM is -1.28%.

Consider `CCc1ccccc1OCCN(C)C(=O)CCN1CCCO1`, for which the cytotoxicity at 10 µM is -43%.

In the case of `CCNc1ncc(C(=O)N2CCOC(CCCc3ccccc3)C2)cn1` (stereo unspecified), the cytotoxicity at 10 µM worked out at 79.2%.

Take `Cc1ccc(F)c(NC(=O)CCC(=O)N(C)Cc2cc(C3CC3)[nH]n2)c1`: the cytotoxicity at 10 µM turned out to be 7.28%.

Consider `CC(C)CN1C(=O)CC[C@H]2CN(Cc3ncc[nH]3)CC[C@H]21`, for which the cytotoxicity at 10 µM is -3.25%.

Turning to `CN(C)C(C(=O)N1CCN(C(=O)c2ccc[nH]2)CC1)c1ccc(F)cc1` (stereo unspecified), the cytotoxicity at 10 µM was -5.19%.

As to `CCn1nc(C)cc1C(=O)NCc1cccnc1N(C)C`, the cytotoxicity at 10 µM was -5.54%.

Take `Cc1ccc2c(c1)cc(CN1CC[C@](C)(O)[C@H](C)C1)n2C`: the cytotoxicity at 10 µM came to 0.379%.

Consider `Cc1cccnc1CC(C)NC1Cc2ccccc2C1` (stereo unspecified), for which the cytotoxicity at 10 µM is 4.69%.

Regarding `CCCN1CCCC1c1ccc(C(=O)N2CCOCC2)s1` (stereo unspecified), the cytotoxicity at 10 µM is -146%.

Regarding `NCC1CN(c2nc(-c3ccccc3)nc3c2CCNCC3)CCO1` (stereo unspecified), the cytotoxicity at 10 µM is -14.9%.

As for `CCNC(=O)[C@@H]1C[C@@H](NC(=O)Cc2ccccn2)CN1CCCSC`, the cytotoxicity at 10 µM is -6.72%.

On to `CCc1nc(C2CCCN(C(=O)c3ccccc3Cl)C2)no1` (stereo unspecified), for which the cytotoxicity at 10 µM is -5.43%.

For `CCn1ncc2c1CCCC2NCc1ccc(OC)cc1OC` (stereo unspecified), the cytotoxicity at 10 µM is -2.06%.

Take `Cc1nccn1C1CCCN(C(=O)c2cc3c(F)cccc3[nH]2)C1` (stereo unspecified): the cytotoxicity at 10 µM came to 5.32%.

Take `COCc1nc(CN(CC(N)=O)C(C)C)cs1`: the cytotoxicity at 10 µM was -8.39%.

As for `O=C(CN1CCCC(Cn2cncn2)C1)NCCc1cccs1` (stereo unspecified), the cytotoxicity at 10 µM was -17.6%.

Turning to `CCc1nc(CN2CCN(CC(O)c3ccccc3)CC2)no1` (stereo unspecified), the cytotoxicity at 10 µM is -15.3%.

Consider `Cc1cccc(C(=O)NCc2ccc(S(N)(=O)=O)cc2)n1`, for which the cytotoxicity at 10 µM was -4.25%.

Regarding `c1ccc(OCc2ccncc2)c(CNC2CCc3ncnn3C2)c1` (stereo unspecified), the cytotoxicity at 10 µM was -2.35%.

For the compound `c1ccc(-c2nccc(CNCC3CCCN3c3cccnn3)n2)cc1` (stereo unspecified), the cytotoxicity at 10 µM was -1.17%.

As for `CCOc1ccnc(N2CCN(C(=O)c3cc(Cl)c[nH]3)CC2)n1`, the cytotoxicity at 10 µM was -9.29%.

In the case of `CC(C)c1nnc2n1CCN(C(=O)c1ccnc(N(C)C)c1)C2`, the cytotoxicity at 10 µM was found to be 3.06%.

Regarding `Cc1ncccc1CNCC1CCN(CC(O)c2ccccc2)CC1` (stereo unspecified), the cytotoxicity at 10 µM was -6.76%.

As to `Cc1ccc(NC2CCN(C(=O)CN(C)C3CC3)CC2)nn1`, the cytotoxicity at 10 µM stood at 4.64%.

On to `Cc1ccc(C#N)cc1NC(=O)NC1CCCN(c2ncccn2)C1` (stereo unspecified), for which the cytotoxicity at 10 µM is -10.2%.

Take `CN(CC1CN(Cc2cn3ccsc3n2)CCO1)c1cccnn1` (stereo unspecified): the cytotoxicity at 10 µM was found to be 4.55%.

Turning to `Cc1ccc(=O)n(CC2(O)CCN(Cc3cc(C)c(O)c(C)c3)CC2)n1`, the cytotoxicity at 10 µM came to 1.7%.

With `Cn1cc(CNC2CCc3c(ccc(=O)n3Cc3ccncc3)C2)cn1` (stereo unspecified), the cytotoxicity at 10 µM was -102%.

For the compound `Cc1c(Br)cccc1C(=O)NCC1CCCNC1` (stereo unspecified), the cytotoxicity at 10 µM came to 19.8%.

For `CN(Cc1ccco1)[C@@H]1CN(C(=O)c2ccnnc2)[C@@H]2CCCO[C@H]12`, the cytotoxicity at 10 µM was -7.93%.

With `COCC1CC2(CCN(C(=O)c3cnc4ccccc4c3)CC2)CO1` (stereo unspecified), the cytotoxicity at 10 µM is -142%.

With `CCc1ccc(CN2C[C@H](OC)[C@H]3COC[C@H]32)o1`, the cytotoxicity at 10 µM worked out at 5.22%.

Turning to `O=C(c1cocn1)N1C[C@H]2CCC[C@@]2(COc2ccccn2)C1`, the cytotoxicity at 10 µM was -0.798%.

`CCN1CCCC12CCN(Cc1cccnc1OC)CC2`: the cytotoxicity at 10 µM stood at 13.4%.

With `COc1ccc(S(=O)(=O)N2CCN(C)c3ncccc3C2)cc1`, the cytotoxicity at 10 µM is -110%.

On to `Cc1nc(CN2CCO[C@@H]3CN(Cc4ccccn4)CC[C@@H]3C2)cs1`, for which the cytotoxicity at 10 µM came to 7.02%.

Regarding `O=C(NC1CC1)[C@H]1C[C@H]2OCC[C@H]2N(Cc2cccnc2)C1`, the cytotoxicity at 10 µM amounted to 0.698%.

With `Cc1ccc2c(c1)C(NC1CC1)CC21CCNCC1` (stereo unspecified), the cytotoxicity at 10 µM was -98%.

In the case of `O=C1COC2(CCN(c3cccc(F)c3)CC2)CN1Cc1ccccn1`, the cytotoxicity at 10 µM is -2.94%.

With `N#Cc1cccc(N2CCCC3(C2)CN(c2ncccn2)CCO3)n1` (stereo unspecified), the cytotoxicity at 10 µM was determined as 17.8%.

Consider `Cc1cccc(S(=O)(=O)N2C[C@@H]3C[C@H](C(=O)N(C)C)[C@H](C2)O3)c1`, for which the cytotoxicity at 10 µM was -5.18%.

As to `Cc1ccc(-c2cc(C3=NC(=CN4CCN(C)CC4)NO3)[nH]n2)cc1`, the cytotoxicity at 10 µM is -10.5%.
